PostGolgi ctrl – yeast control strain growth, post-Golgi counter-screen. inhibition, % at 10 µM. actives 5% (n = 98,000). efflux-deficient yeast background strain, growth absorbance A615, 16 h
tolC growth inh – growth inhibitors of E. coli BW25113 tolC mutant | OD615 | growth inhibition, % at 10 µM (by protocol) | actives 2.2% (n = 65,000) | AID 573;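 active means growth inhibition at or above a cutoff equal to the mean over every tested compound plus 3 SD, cut at about 60% in these data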;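 further: growth measured after 20 h incubation at 37 °C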
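Signal: optical density read at 615 nm; Assay system: E. coli ΔtolC::kan strain BW25113; Times: 20 h incubation with compound, 37 °C; Dosing: 10 µM final, single dose.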
EphB4 antag – blocks human EphB4 binding to ephrin-B2. inhibition, % at 7 µM. AID 720. actives 0.15% (n = 97,000). EphB4 LBD / TNYL-RAW-Alexa532 peptide, fluorescence polarization. P54760;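 active means inhibition above the screen-wide mean inhibition plus 3 SD, cut at about 15% in these data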;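 further: 0% = DMSO wells and 100% = excess unlabeled TNYL-RAW peptide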
Ecoli WT expand – E. coli BW25113 growth inhibition, expanded screen | OD600 absorbance | growth inhibition, % at 100 µM | actives 0.15% (n = 98,000);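 active means growth inhibition above about 50% at one test dose, limit read from the data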;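 further: growth measured after 20 h incubation at 37 °C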
PostGolgi yeast – growth inhibition of a yeast mutant, post-Golgi transport screen | post-Golgi transport phenotypic cell assay | inhibition, % at 10 µM | actives 0.9% (n = 98,000) | AID 739;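 further: yeast cells grown in 1536-well plates; yeast grown about 18 h at 30C before absorbance read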
Starred values were filed as active, the others as inactive; · = no result shown. Compounds with a hit are over-represented: about 6% of the library has one in this group of screens. Unless noted, no stated cut-off is given here; in the data, active means inhibition above about 30%; inactive means the rest.

SMILES	PostGolgi ctrl	tolC growth inh	EphB4 antag	Ecoli WT expand	PostGolgi yeast
Clc1ccc(OCCCc2nc(-c3cccnc3)no2)c(Cl)c1	34*	95*	3	9	-3
c1ccc(N2CCN(c3ncnc4scc(-c5cccs5)c34)CC2)cc1	47*	44	-8	-12	-2
O=C(NCc1ccccc1)c1c[nH]c2ccc(S(=O)(=O)Nc3ccc4c(c3)OCCO4)cc2c1=O	-2	61*	-3	-14	-7
COC(=O)c1[nH]c2cc(OC)ccc2c1NC(=O)CN1CCN(c2cccc(C)c2)C(C)C1 (centres undefined)	37*	16	-3	-4	0
Cc1ccc(Cn2c(CN(C)Cc3ccccc3)nc3c2c(=O)n(C)c(=O)n3C)cc1	38*	50	-1	-5	0
CCc1nc2ccc(C)cc2c(C(=O)NC2CCCCC2C)c1C (centres undefined)	5	·	6	2	2
Cc1ccc(NC(=O)CS(=O)Cc2nc(-c3ccc(C)cc3)oc2C)cc1 (centres undefined)	12	·	1	-14	-2
COC(=O)c1[nH]c2ccc(C)cc2c1NC(=O)CN1CCCCC1C (centres undefined)	·	6	·	·	·
O=C1/C(=C/c2ccccc2)Nc2ccccc21	11	·	7	5	-32
CC(Oc1ccc(F)cc1)C(=O)Nc1sc2c(c1C(=O)NCc1cccnc1)CCCC2 (centres undefined)	42*	·	4	-8	0
O=C(CCCn1c(=S)[nH]c2cc3c(cc2c1=O)OCO3)N1CCN(c2ncccn2)CC1	43*	2	1	-5	10
Oc1ccc(Br)cc1/C=N/N1CCN(Cc2ccccc2)CC1	21	·	-5	1	-2
CC(C)CCC(C)N=Cc1c(O)n(Cc2ccccc2)c(=O)c2ccccc12 (centres undefined)	1	·	-1	-20	-5
CNC(=O)CN1C(=O)C2C3C=CC(C3)C2C1=O (centres undefined)	2	-11	-1	-12	0
COc1cccc(-n2cnc3scc(-c4cccs4)c3c2=O)c1	1	26	3	-9	-3
COc1cc(/C=c2\sc3n(c2=O)C(c2ccccc2)C(c2ccccc2)=NN=3)ccc1O (centres undefined)	33*	·	4	-19	1
CCc1ccc(C2=NN(S(C)(=O)=O)C(c3cccs3)C2)cc1 (centres undefined)	5	·	5	-5	-17
COc1ccccc1-n1c(=O)oc2ccc(Cl)cc2c1=O	60*	100*	-11	46	13
CCOC(=O)C1CCCN(C(=O)Cn2cccc2C(=O)c2ccccc2)C1 (centres undefined)	31*	-4	-2	0	6
CNC(=S)N1N=C(c2ccc(C)cc2)CC1c1ccc(Cl)cc1 (centres undefined)	44*	·	-6	-15	-2
NC(=O)c1ccc(C(F)(F)F)n(Cc2cccc(Cl)c2)c1=O	61*	·	-11	4	5
COc1ccc2c(c1)C(=NN)c1cc(OC)ccc1-2	3	·	-4	8	11
Cc1ccc(CNc2ccc3c(c2)OCO3)c(C)c1	39*	22	1	0	-2
COC(=O)C1=C(N)c2c(F)cccc2C1(C#N)c1ccc(F)cc1 (centres undefined)	24	·	2	2	3
Cc1nc(CNS(=O)(=O)c2ccc3ccccc3c2)cs1	12	-1	·	4	3
SMILES	PostGolgi ctrl	tolC growth inh	EphB4 antag	Ecoli WT expand	PostGolgi yeast
CCC(=O)N1CCCc2cc(S(=O)(=O)N3CCCc4ccccc43)ccc21	35*	36	-10	-13	17
O=C(O)C1C2C=CC(C2)C1C(=O)N1CCOCC1 (centres undefined)	53*	-23	·	-3	-10
Cn1c(CSc2nc3ccccc3s2)nc2ccccc21	16	72*	0	-7	-3
C=CCc1c(C)c(C#N)c2nc3ccccc3n2c1N1CCN(C)CC1	·	7	·	·	·
O=C(OCCNC(=O)c1ccc2ccccc2n1)c1ccc(F)cc1	26	·	6	2	2
Cc1c(-c2nc(N)nc(Nc3ccccc3F)n2)oc2ccccc12	35*	18	4	-8	13
CCCc1ccc(OCC(O)CN2CCN(c3ccccc3)CC2)cc1 (centres undefined)	85*	25	-2	-2	72*
COc1ccc(OC)c(Nc2nc(N)nc(CSc3nnc(-c4ccncc4)o3)n2)c1	4	·	4	-5	-4
COc1ccc(S(=O)(=O)N2CCC(C(=O)N3CCCCC3)CC2)cc1Cl	4	·	7	8	-9
COc1ccccc1C/C(N)=N/OC(=O)COc1ccc(C)cc1C	·	·	-1	·	·
COC(=O)c1ccc(C(=O)OC)c(NC(=O)CN(c2ccc3c(c2)OCO3)S(C)(=O)=O)c1	11	·	4	2	6
O=C1CCCN1CC(CN1CCOCC1)Sc1nnnn1-c1ccccc1 (centres undefined)	3	-16	-1	6	1
O=C(NCc1ccc2c(c1)OCO2)c1ccc(C2SCC(=O)N2Cc2ccco2)cc1 (centres undefined)	5	12	4	-4	-2
COc1ccccc1-c1noc(-c2cccs2)n1	32*	·	5	3	-2
CN(CC(=O)N1CCN(c2ccccn2)CC1)S(=O)(=O)c1ccccc1	6	-4	0	7	2
COc1ccccc1NC(=O)N(Cc1ccco1)Cc1cc2cccc(C)c2[nH]c1=O	37*	23	3	-16	-3
O=C(Nc1nc(-c2ccccc2)cs1)c1cccs1	0	98*	-12	-8	-9
CN1CCN(c2nc3ccccc3nc2C(C#N)C(=O)OC2CCCCC2)CC1 (centres undefined)	17	58	1	9	2
CCN(CC)CCCNC(=O)c1cn(CCOC)c(=O)c2c1c1ccccc1n2C	13	-12	-5	9	-11
O=C(Nc1sc2c(c1C(=O)NCc1cccnc1)CCCC2)c1ccco1	15	-3	0	-5	0
COc1ccc(C(=O)Nc2ccccc2N2CCN(C(=O)C(C)C)CC2)cc1Cl	15	·	-11	-9	3
CCSc1nnc(Cc2cc(=O)[nH]c(=O)[nH]2)n1-c1cc(C)ccc1C	30*	-5	-2	1	-6
Cc1ccc(COc2ccc(Br)cc2/C=N/O)cc1	44*	·	-7	13	19
Oc1ccc(Br)cc1/C=N/n1cnc2ccccc21	32*	4	10	2	3
Cc1cccc(NCN2C(=O)C3C4C=CC(C4)C3C2=O)c1 (centres undefined)	33*	·	-3	4	21
SMILES	PostGolgi ctrl	tolC growth inh	EphB4 antag	Ecoli WT expand	PostGolgi yeast
Nc1c(C(=O)NCc2ccc3c(c2)OCO3)c2nc3ccccc3nc2n1CCCN1CCOCC1	15	95*	-5	0	21
COc1ccc(N2CCN(C(c3cccs3)C(C)NS(=O)(=O)c3ccccc3)CC2)cc1 (centres undefined)	39*	40	-8	-15	3
CSc1ccc(CNc2ccc(C)c(C)c2)cc1	38*	·	-1	-2	-2
CCOC(=O)c1nnc(-c2cccs2)nc1NC(C)C	9	·	-3	9	14
Cn1nc(-c2ccccc2)c(-c2nc(-c3cccc(Cl)c3)no2)c1Cl	7	·	-3	-5	-1
COC(=O)c1ccc(CSc2nc3ccc(C)cc3[nH]2)o1	8	·	0	10	-10

Source: PubChem
